A selection: hits, their analogues and other compounds. The true share with any hit is near 11%.
Diaph act CS: compounds boosting diaphorase resazurin reduction – biochemical, uHTS, resorufin fluorescence, counter-screen for diaphorase-coupled primary assays, primary screen | Diaphorase/resazurin coupled assay, 16 min; stronger effect = higher value; 1 = vehicle wells, 0 = NADH-free wells | activation factor at 20 µM | actives 0.005% (n = 190,000);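 active = diaphorase activity raised at least twofold by the compound at 20 µM; inactive = activation factor below 2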
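Measured by – red resorufin fluorescence at 544/590 nm excitation/emission · Test system – Clostridium kluyveri diaphorase, purified enzyme · Incubation – reaction time 16 min, room temperature · Buffer or medium – 50 mM HEPES pH 7.4 with 4.542 mM MgCl2, 0.005% Tween 20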
G6PDH CS: L. mesenteroides G6PDH inhibitors, counter-screen for G6PDH-coupled screening assays, biochemical, Leuconostoc mesenteroides enzyme | glucose-6-phosphate dehydrogenase [Leuconostoc mesenteroides] | Purified L. mesenteroides G6PDH, diaphorase/resazurin coupled fluorescence, 45 min | inhibition, % at 5 µM | actives 0.12% (n = 200,000) | AID 1020, 2008
L major viab: Leishmania major promastigote growth inhibition, primary screen. AID 1063, 2008. Leishmania major promastigotes, resazurin fluorescence viability. inhibition, % at 10 µM. actives 9% (n = 200,000);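 note: promastigotes grown with compound for 44 hours at 28 °C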
Diaph inh CS: diaphorase inhibitors and chemical oxidizers, primary screen, counter-screen for diaphorase-coupled primary assays, biochemical, uHTS, resorufin fluorescence | diaphorase resazurin-to-resorufin fluorescence, NADH, 16 min; bacterial (C. kluyveri) enzyme, not human | inhibition, % at 20 µM | AID 1217, 2008 | actives 0.69% (n = 190,000);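 active = primary screen inhibition at 20 µM above a set limit, cut at about 50% in these data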;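 note: plate controls were DMSO with full reaction for no effect and wells lacking NADH for full effect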
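Benchmarks: positive control wells lacking NADH, neutral wells with DMSO only. System: bacterial diaphorase enzyme (C. kluyveri). Input: 0.14 U/mL diaphorase, enzyme working solution. Detection: resorufin fluorescence, excitation 544 nm, emission 590 nm. Times: 16-min room-temperature incubation before reading.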
WT yeast gro inh: growth inhibition of WT strain, primary screen, mitochondrial fusion inhibitor project, WT and mutant strains, chemical genetic | actives 2.1% (n = 190,000) | inhibition, % at 10 µM | mitochondrial fusion phenotypic screen; in the data active = inhibition above about 58%; tested in S. cerevisiae
An asterisk follows results filed as active; . = no result given. Cut-off read from the data, not from the text of the source, unless noted: active = inhibition above about 50%; inactive = the rest.

SMILES	Diaph act CS	G6PDH CS	L major viab	Diaph inh CS	WT yeast gro inh
O=C(NC1CCSC1=O)C1CCCCC1 (stereo not drawn)	0.9	26	-4	11	0
COc1cccc(C(=O)/C=C/Nc2ccc(S(=O)(=O)Nc3cccc(C(C)=O)c3)cc2)c1	0.9	2	82*	12	-3
C=C(CCC(=O)c1ccccc1)C(=O)c1ccccc1	0.9	-2	100*	12	25
CCCCN(CC)CCCNC(=O)C1CCN(c2ncnc3c2sc2cccc(F)c23)CC1	0.9	7	100*	12	-12
O=C(C1CCN(C2CCN(Cc3ccc4c(c3)CCO4)CC2)CC1)N1CCOCC1	1.1	8	30	-12	-1
COc1ccc(-c2noc(CSc3nc(-c4ccccc4)cc(=O)[nH]3)n2)cc1OC	0.3	14	-9	67*	3
CCN1CCN(CC(=O)Nc2cc3c(cc2C(C)=O)OCO3)CC1	0.8	6	5	17	3
O=C(/C=C/c1ccco1)c1ccc(NC(=O)C23CC4CC(CC(C4)C2)C3)cc1	0.8	-10	59*	19	-11
O=C(CC12CC3CC(CC(C3)C1)C2)NCC(=O)N1CCc2ccccc2C1	0.9	6	0	9	-3
COc1ccc(CNC(=O)C(c2ccc(C)o2)N(Cc2cccs2)C(=O)Cc2cccs2)cc1 (stereo not drawn)	0.9	2	87*	6	7
CCC(=O)Nc1c(C)nn(-c2ccc(C)c(C)c2)c1C	0.9	0	-5	8	-1
O=C(Nc1cccnc1)c1cn(-c2ccccc2)nc1-c1cccs1	0.7	3	9	30	18
CCc1c(C)sc(NC(=O)Cn2nc(C(F)(F)F)c3c2CCCC3)c1C#N	0.9	-17	-7	11	4
COc1ccc(N(CCCN2C(=O)c3cccc4cccc(c34)C2=O)C(=O)c2ccncc2)cc1	0.6	0	69*	38	3
Cc1cc(N2CCCC2)ccc1/C=N/n1cnnc1	1.1	0	67*	-5	-4
Cc1ccc(NC(=O)CN2C(=O)S/C(=C/c3ccc(O)c([N+](=O)[O-])c3)C2=O)cc1C	0.1	13	-2	92*	51
N#Cc1c(Nc2ccccc2)sc(C(=O)C2CC2)c1N	1.1	12	-4	-10	8
NC(=O)NCCC1=CCCCC1	1	-3	-4	4	59*
C[C@@H](C[C@@H](O)[C@H](O)C(C)(C)O)[C@@H]1CC[C@]2(C)C3=CC[C@H]4C(C)(C)C(=O)CC[C@]4(C)[C@H]3CC[C@@]12C	0.8	14	92*	24	60*
CCN(CC)S(=O)(=O)c1ccc(Cl)c(C(=O)N2CCc3ccccc32)c1	0.9	3	23	11	17
CC1=NN(c2ccccc2)C(=O)/C1=C\c1cc(C)n(-c2ccccc2)c1C	0.8	-20	-1	20	0
COc1ccccc1NC1=C(N2CCCCC2)C(=O)c2ccccc2C1=O	0.7	33	100*	30	52
CCCN(Cc1nnc(-c2ccccc2Cl)o1)C(=O)c1cc([N+](=O)[O-])cc([N+](=O)[O-])c1	0.9	3	98*	9	57
O=S(=O)(Nc1ncnc2c1oc1ccccc12)c1ccc(Cl)s1	0.8	4	.	22	.
COc1ccc(OC)c(/C=C/C(=O)N(C)CC(=O)Nc2cc(C)ccc2C)c1	0.9	6	87*	7	-5
SMILES	Diaph act CS	G6PDH CS	L major viab	Diaph inh CS	WT yeast gro inh
COCCCn1c(SCC(=O)Nc2ccc(C(=O)OC)cc2)nc2ccccc2c1=O	1	5	89*	1	3
c1ccc(-c2nc(N3CCCCCC3)c3ccccc3n2)nc1	1.2	12	101*	-22	-12
CC1CC1C(=O)Nc1nc(-c2cccs2)c(-c2cccs2)s1 (stereo not drawn)	0.7	8	62*	27	76*
COc1ccc(S(=O)(=O)N[C@H](C(=O)N2CC[C@@]3(O)CCCC[C@H]3C2)c2ccccc2)cc1	0.9	0	7	12	1
COc1ccc(-n2c(C)cc(C(=O)CCl)c2C)cc1	0.9	2	101*	13	32
O=S(=O)(c1ccc2ccccc2c1)N1CCN(C(=S)Nc2ccc(F)cc2)CC1	0.8	12	2	23	20
Cc1ccc(S(=O)(=O)NC2(C(F)(F)F)C(=O)Nc3c2c(=O)[nH]c(=O)n3-c2ccccc2)cc1 (stereo not drawn)	0.9	4	72*	5	12
Cc1cccc2c(N=Nc3ccc(S(=O)(=O)Nc4ccc(Cl)cc4)cc3[N+](=O)[O-])c(O)[nH]c12	0.8	7	53*	16	-6
CCOC(=O)CSc1nnc(-c2nnc(SCC(=O)OCC)n2CC)n1CC	0.9	-2	-6	8	-6
CS(=O)(=O)Nc1cccc2cccnc12	0.7	4	80*	26	6
O=C(Nc1ccc(C(=O)O)cc1)/C(=C\c1cccc([N+](=O)[O-])c1)NC(=O)c1ccc(Br)o1	1	4	1	0	-7
Oc1cccc2ccc(/C=C/c3cccs3)nc12	0.9	20	94*	10	52
CCS(=O)(=O)N1CCC(C(=O)NCc2ccc(F)cc2Cl)CC1	0.9	-3	-7	13	7
O=P(Cc1ccccn1)(c1ccccc1)c1ccccc1	1	6	-5	4	4
Cc1ccc(C(C[N+](=O)[O-])c2c(C)[nH]n(-c3ccccc3)c2=O)cc1 (stereo not drawn)	0.7	12	97*	30	32
Cc1cc2c(N=NC(=O)C3CC3c3ccccc3)c(O)[nH]c2cc1Br (stereo not drawn)	0.9	-3	-12	5	36
Clc1cccc(Oc2ncc(CN3CCOCC3)s2)c1	0.9	5	62*	6	3
COCCCNC(=S)N1CCC(NC(=O)c2ccco2)CC1	1	17	-8	-2	-1
COc1ccc(S(=O)(=O)N2CCC(C)CC2)cc1Br	0.8	1	0	16	8
CC(=O)c1c(C)[nH]c(C(=O)COC(=O)c2cc(S(=O)(=O)N(C)c3ccccc3)ccc2Cl)c1C	0.9	-3	8	15	0
COCCOC(=O)C1=C(C)NC2=C(C(=O)CC(C)(C)C2)C1c1cccnc1 (stereo not drawn)	0.9	14	64*	6	54
Cc1ccc(Cn2ccc(NC(=O)c3nc4ncccn4n3)n2)cc1	0.9	14	51*	11	-10
CCOC(=O)c1cc(C)n(Cc2ccc(OCC)c(OC)c2)c1C	0.9	13	6	15	12
